This is an account of results in publication PMC4066744 (Nucleic Acids Research, 2014).

For test [1], the target named is KIX domain from mouse CBP 586-672 (mouse) (UniProt P45481). As to the kind of experiment: fluorescence polarisation.
In test [2] the target is KIX domain of CBP/p300 (mouse CBP 586–672) (Mus musculus, UniProt P45481). It counts as binding. As to conditions: for decrease in affinity for the KIX domain relative to native E2A AD2–1: mutant peptide versus wild-type E2A AD2–1, fluorescence anisotropy titration. In a few lines:
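Mouse CBP KIX (586–672), E. coli BL21(DE3)-expressed, purified, with final size exclusion in 20 mM MES pH 6.0, 1 mM β-mercaptoethanol (same buffer for titration). KIX spiked with 100 nM FITC-peptide titrated into that peptide. Ex 492/em 523 nm; three readings per injection averaged. Kd from quadratic one-site fit plus linear non-specific term. Mutant-peptide series run in triplicate; mean ± standard error.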

The target in test [3] is KIX^ΔPCETsite (Phe612Ala/Asp622Ala/Arg624Ala/Lys667Glu quadruple KIX mutant) (Mus musculus, UniProt P45481, D622A/F612A/K667E/R624A). It is filed as binding. Particulars: 250 μM versus 17 μM.
Chain of KIX^ΔPCETsite (Phe612Ala/Asp622Ala/Arg624Ala/Lys667Glu quadruple KIX mutant) (P45481 586-672 F612A/D622A/R624A/K667E): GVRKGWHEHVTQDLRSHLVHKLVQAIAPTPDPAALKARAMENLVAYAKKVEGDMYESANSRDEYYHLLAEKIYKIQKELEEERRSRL
For test [4], the target named is KIX domain from mouse CBP 586-672 (mouse, UniProt P45481 586-672). Kind of test: NMR titration.
Chain of KIX domain from mouse CBP 586-672 (P45481 586-672): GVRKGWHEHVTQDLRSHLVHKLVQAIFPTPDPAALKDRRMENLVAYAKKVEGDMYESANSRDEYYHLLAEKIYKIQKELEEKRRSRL

Chain of KIX domain of CBP/p300 (mouse CBP 586–672) (P45481 586-672): as above
Chain of KIX domain from mouse CBP 586-672 (mouse) (P45481 586-672): as above

As to “E2A AD2-1 His402Ala FITC-labelled synthetic mutant peptide (from UniProt P15923 394-407)”, the Kd in test [1] was 13.5 µM.

Regarding “Ac-EDHLDEAIHVARSH-NH2 (N-terminus and C-terminus assumed) [E2A AD2–1 Leu404Ala]”, in test [2], the “decrease in affinity for the KIX domain relative to native E2A AD2–1” value is recorded as “approximately 5 fold”. Consider “E2A AD2-1 Leu404Ala FITC-labelled synthetic mutant peptide (from UniProt P15923 394-407)”, for which, in test [1], the dissociation constant (Kd) was found to be 86 µM. Same read-out and setting: next, “E2A AD2-1 Ile401Ala FITC-labelled synthetic mutant peptide (from UniProt P15923 394-407)”: 106 µM. The same measure, in the same setting: the result for “E2A AD2-1 Leu397Ala FITC-labelled synthetic mutant peptide (from UniProt P15923 394-407)” reads 102 µM; that for “E2A AD2-1 Ala400Leu FITC-labelled synthetic mutant peptide (from UniProt P15923 394-407)”, 7.2 µM.

With “Ac-EDHLDEAIHVLRSHY-NH2 [E2A AD2–1 (C-terminal tyrosine)]”, in test [2], the Kd came to 21 ± 5 µM. Still for that read-out and setting: next, “Ac-EDHLDEAIHVLRSHAVGTAGDMHTLLP-NH2 [E2A AD2–1/2]”: 21 ± 3 µM. In the case of “Ac-EDHADEAIHVLRSH-NH2 (N-terminus and C-terminus assumed) [E2A AD2–1 Leu397Ala]”, the “decrease in affinity for the KIX domain relative to native E2A AD2–1” value in test [2] was determined as 6 fold. For Ac-EDHLDEAIHVLRSH-NH2 [E2A AD2–1], in test [3], the “decrease in affinity of KIX^ΔPCETsite mutant relative to native KIX” value was determined as 15 fold. As for EDHLDEAIHVLRSHAVGTAGDMHTLLP [Unfused recombinant E2A AD2-1/2 (E2A residues 394-420)], the binding result in test [4] is recorded as “binds”.
